Source: ChEMBL document CHEMBL4052595, “Application of Residual Dipolar Couplings and Selective Quantitative NOE to Establish the Structures of Tetranortriterpenoids from Xylocarpus rumphii” (J Nat Prod, 2017)
Calls of active or inactive are those of the source.

Columns and labels:
Format in all cases: functional, cell-based
NCI-H226 = assay: Growth inhibition of human NCI-H226 cells at 10^-5 M incubated for 48 hrs by sulforhodamine B assay
In short: (§1)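 Run in the NCI59 one-dose cell-line screen, with each compound tested at a single concentration of 1 × 10−5 M.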

SK-MEL-2 = assay: Growth inhibition of human SK-MEL-2 cells at 10^-5 M incubated for 48 hrs by sulforhodamine B assay; in short: as §1
SK-MEL-5 = assay: Growth inhibition of human SK-MEL-5 cells at 10^-5 M incubated for 48 hrs by sulforhodamine B assay; in short: as §1
KM12 = assay: Growth inhibition of human KM12 cells at 10^-5 M incubated for 48 hrs by sulforhodamine B assay; in short: as §1
SK-MEL-28 = assay: Growth inhibition of human SK-MEL-28 cells at 10^-5 M incubated for 48 hrs by sulforhodamine B assay; in short: as §1
SF-295 = assay: Growth inhibition of human SF295 cells at 10^-5 M incubated for 48 hrs by sulforhodamine B assay; in short: as §1
SNB-19 = assay: Growth inhibition of human SNB19 cells at 10^-5 M incubated for 48 hrs by sulforhodamine B assay; in short: as §1
SR = assay: Growth inhibition of human SR cells at 10^-5 M incubated for 48 hrs by sulforhodamine B assay; in short: as §1
A498 = assay: Growth inhibition of human A498 cells at 10^-5 M incubated for 48 hrs by sulforhodamine B assay; in short: as §1
K562 = assay: Growth inhibition of human K562 cells at 10^-5 M incubated for 48 hrs by sulforhodamine B assay; in short: as §1
SN12C = assay: Growth inhibition of human SN12C cells at 10^-5 M incubated for 48 hrs by sulforhodamine B assay; in short: as §1
PC-3 = assay: Growth inhibition of human PC3 cells at 10^-5 M incubated for 48 hrs by sulforhodamine B assay; in short: as §1
NCI/ADR-RES = assay: Growth inhibition of human NCI/ADR-RES cells at 10^-5 M incubated for 48 hrs by sulforhodamine B assay; in short: as §1
T47D = assay: Growth inhibition of human T47D cells at 10^-5 M incubated for 48 hrs by sulforhodamine B assay
In short: (§2)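 Tested at a single concentration of 1 × 10−5 M as part of the NCI59 cell-line one-dose screen.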

ACHN = assay: Growth inhibition of human ACHN cells at 10^-5 M incubated for 48 hrs by sulforhodamine B assay; in short: as §1
Hs-578T = assay: Growth inhibition of human Hs 578T cells at 10^-5 M incubated for 48 hrs by sulforhodamine B assay; in short: as §1
UACC-62 = assay: Growth inhibition of human UACC62 cells at 10^-5 M incubated for 48 hrs by sulforhodamine B assay; in short: as §2
MDA-MB-231 = assay: Growth inhibition of human MDA-MB-231 cells at 10^-5 M incubated for 48 hrs by sulforhodamine B assay; in short: as §1
OVCAR-4 = assay: Growth inhibition of human OVCAR4 cells at 10^-5 M incubated for 48 hrs by sulforhodamine B assay; in short: as §1
LOX IMVI = assay: Growth inhibition of human LOXIMVI cells at 10^-5 M incubated for 48 hrs by sulforhodamine B assay; in short: as §1
MCF7 = assay: Growth inhibition of human MCF7 cells at 10^-5 M incubated for 48 hrs by sulforhodamine B assay; in short: as §1
HCC 2998 = assay: Growth inhibition of human HCC2998 cells at 10^-5 M incubated for 48 hrs by sulforhodamine B assay; in short: as §1
HCT-116 = assay: Growth inhibition of human HCT116 cells at 10^-5 M incubated for 48 hrs by sulforhodamine B assay; in short: as §1
SW-620 = assay: Growth inhibition of human SW620 cells at 10^-5 M incubated for 48 hrs by sulforhodamine B assay; in short: as §2
HOP-62 = assay: Growth inhibition of human HOP62 cells at 10^-5 M incubated for 48 hrs by sulforhodamine B assay; in short: as §1
BT-549 = assay: Growth inhibition of human BT549 cells at 10^-5 M incubated for 48 hrs by sulforhodamine B assay; in short: as §1
COLO 205 = assay: Growth inhibition of human COLO205 cells at 10^-5 M incubated for 48 hrs by sulforhodamine B assay; in short: as §1
SF-539 = assay: Growth inhibition of human SF539 cells at 10^-5 M incubated for 48 hrs by sulforhodamine B assay; in short: as §1
786-0 = assay: Growth inhibition of human 786-0 cells at 10^-5 M incubated for 48 hrs by sulforhodamine B assay; in short: as §1
SK-OV-3 = assay: Growth inhibition of human SKOV3 cells at 10^-5 M incubated for 48 hrs by sulforhodamine B assay; in short: as §1
NCI-H460 = assay: Growth inhibition of human NCI-H460 cells at 10^-5 M incubated for 48 hrs by sulforhodamine B assay; in short: as §1
NCI-H23 = assay: Growth inhibition of human NCI-H23 cells at 10^-5 M incubated for 48 hrs by sulforhodamine B assay; in short: as §1
IGROV-1 = assay: Growth inhibition of human IGROV1 cells at 10^-5 M incubated for 48 hrs by sulforhodamine B assay; in short: as §1
UO-31 = assay: Growth inhibition of human UO31 cells at 10^-5 M incubated for 48 hrs by sulforhodamine B assay; in short: as §2
MOLT-4 = assay: Growth inhibition of human MOLT4 cells at 10^-5 M incubated for 48 hrs by sulforhodamine B assay; in short: as §1
CCRF-CEM = assay: Growth inhibition of human CCRF-CEM cells at 10^-5 M incubated for 48 hrs by sulforhodamine B assay; in short: as §1
M14 = assay: Growth inhibition of human M14 cells at 10^-5 M incubated for 48 hrs by sulforhodamine B assay; in short: as §1
MDA-MB-435 = assay: Growth inhibition of human MDA-MB-435 cells at 10^-5 M incubated for 48 hrs by sulforhodamine B assay; in short: as §1
OVCAR-5 = assay: Growth inhibition of human OVCAR5 cells at 10^-5 M incubated for 48 hrs by sulforhodamine B assay; in short: as §1
CAKI-1 = assay: Growth inhibition of human Caki1 cells at 10^-5 M incubated for 48 hrs by sulforhodamine B assay; in short: as §1
RXF 393 = assay: Growth inhibition of human RXF393 cells at 10^-5 M incubated for 48 hrs by sulforhodamine B assay; in short: as §1
HOP-92 = assay: Growth inhibition of human HOP92 cells at 10^-5 M incubated for 48 hrs by sulforhodamine B assay; in short: as §1
HL-60(TB) = assay: Growth inhibition of human HL-60(TB) cells at 10^-5 M incubated for 48 hrs by sulforhodamine B assay
In short: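 Run in the NCI59 cell-line one-dose screen, with each compound tested at a single concentration of 1 × 10−5 M.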

HCT-15 = assay: Growth inhibition of human HCT15 cells at 10^-5 M incubated for 48 hrs by sulforhodamine B assay; in short: as §1
NCI-H322M = assay: Growth inhibition of human NCI-H322M cells at 10^-5 M incubated for 48 hrs by sulforhodamine B assay; in short: as §1
TK-10 = assay: Growth inhibition of human TK10 cells at 10^-5 M incubated for 48 hrs by sulforhodamine B assay; in short: as §2
UACC-257 = assay: Growth inhibition of human UACC257 cells at 10^-5 M incubated for 48 hrs by sulforhodamine B assay; in short: as §2
NCI-H522 = assay: Growth inhibition of human NCI-H522 cells at 10^-5 M incubated for 48 hrs by sulforhodamine B assay; in short: as §1
OVCAR-8 = assay: Growth inhibition of human OVCAR8 cells at 10^-5 M incubated for 48 hrs by sulforhodamine B assay; in short: as §1
EKVX = assay: Growth inhibition of human EKVX cells at 10^-5 M incubated for 48 hrs by sulforhodamine B assay; in short: as §1
HT-29 = assay: Growth inhibition of human HT-29 cells at 10^-5 M incubated for 48 hrs by sulforhodamine B assay; in short: as §1
RPMI-8226 = assay: Growth inhibition of human RPMI8226 cells at 10^-5 M incubated for 48 hrs by sulforhodamine B assay; in short: as §1
OVCAR-3 = assay: Growth inhibition of human OVCAR3 cells at 10^-5 M incubated for 48 hrs by sulforhodamine B assay; in short: as §1
U-251 = assay: Growth inhibition of human U251 cells at 10^-5 M incubated for 48 hrs by sulforhodamine B assay; in short: as §2
SNB-75 = assay: Growth inhibition of human SNB75 cells at 10^-5 M incubated for 48 hrs by sulforhodamine B assay; in short: as §1
DU-145 = assay: Growth inhibition of human DU145 cells at 10^-5 M incubated for 48 hrs by sulforhodamine B assay; in short: as §1
A549 = assay: Growth inhibition of human A549/ATCC cells at 10^-5 M incubated for 48 hrs by sulforhodamine B assay; in short: as §1
SF-268 = assay: Growth inhibition of human SF268 cells at 10^-5 M incubated for 48 hrs by sulforhodamine B assay; in short: as §1

Measured: growth inhibition (GI)

CC[C@H](C)C(=O)O[C@@H]1[C@@H]2[C@@H](OC(=O)[C@@H](C)CC)[C@@]34O[C@]2(O)[C@@](C)([C@@H](CC(=O)OC)C1(C)C)[C@H]3CC[C@]1(C)C4=CC(=O)O[C@H]1C1=CC(O)OC1=O (stereo partly drawn)
inactive: all assays above
